Consider 15 compounds from PubChem BioAssay.

Activity calls are given as the source filed them.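 How the source made its calls, unless noted: active means viability at or below 30% in both replicate assays; inconclusive means viability at or below 30% in just one of the two assays; inactive means the rest.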

The nature of assay [1]: reducers of endogenous Her2 protein level, primary screen, SKBR3 breast tumor cells, AlphaScreen, ATP viability (AID 461;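 active means Her2 level under about 52% in both replicate screens, with viability over 70% of control, limit read from the data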;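 on Her2 level: lower value means less Her2 protein in the cells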;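 on viability: percent of carrier control wells set as 100% viability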). The conditions noted are these: 18-24 h, measured here: SKBR3 viability, ATP luminescence, at 10 µM.
Assay [2] has as its target Receptor tyrosine-protein kinase erbB-2 (Homo sapiens) (UniProt P04626). Described as above. The conditions noted are these: 18-24 h, at 10 µM, stronger effect = lower value.
Assay [3] is described as follows: SK-BR-3 cell growth inhibitors, pilot screen, 24 h, human (AID 572;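 active means viability at or below 10% of carrier control in both of two separate runs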;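 further: compound exposure lasted between 18 and 24 h rather than exactly 24 h; 100% = carrier-treated control wells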). The settings on record: SK-BR-3 viability, CellTiter-Glo luminescence, at 10 µM, stronger effect = lower value.
A short description of assay [4]: HUVEC growth inhibition – cell-based, human, primary screen (AID 575).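 Further: 100% = median of untreated cell wells with 0.1% DMSO on each plate.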 The settings on record: HUVEC proliferation, CellTiter-Glo luminescence, 72 h; at 10 µM; stronger effect = lower value. The method, boiled down: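 Test system: primary human umbilical vein endothelial cells; medium: endothelial basal medium with 2% FBS plus growth supplements; dosing: 10 µM compound only; times: 72 h treatment at 37 °C; signal: CTG luminescence; read-out: % viability relative to median vehicle-well signal on each plate; control set: vehicle and MePR control wells; plate: 384-well, collagen-coated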

Assay [5] in a line: growth inhibitors of H69AR lung tumor, primary screen, human, duplicate replicates (AID 580;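 active means viability at or under a set limit in both replicates, limit being median viability minus 3 SD, cut at about 48% in these data, passing the limit was not always enough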;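 further: 100% = mean luminescence of untreated wells and 0% = no signal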). The conditions noted are these: H69AR lung tumor cells viability, ATP luminescence, 72 h; at 10 µM; stronger effect = lower value.
Assay [6] can be described thus: reversal of MRP1-mediated doxorubicin resistance, pilot screen, H69AR cells, doxorubicin co-treatment (AID 601;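 active means viability loss from added drug above about 55%, and viability with drug at most 40%, in both replicates, limit read from the data, passing the limit was not always enough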). The conditions noted are these: CellTiter-Glo, 72 h, at 10 µM; for differential viability (reversal): stronger effect = higher value.
A short description of assay [7]: 384-well plate pilot, post-Golgi transport modulator project, inhibition of yeast transport mutant growth (AID 636; in the data active means inhibition above about 31%). The conditions noted are these: absorbance 615 nm, about 18 h, stronger effect = higher value.
The nature of assay [8]: growth suppression of yeast trafficking mutant, preliminary HTS, modulators of trafficking downstream of Golgi apparatus project, 1536-format plate, OD 615 nm (AID 637; in the data active means inhibition above about 30%). The conditions noted are these: yeast transport mutant growth, absorbance 615 nm, 18 h; stronger effect = higher value.
Setting [9] is: H69AR cells + 2 uM doxorubicin, measured here: viability with 2 uM doxorubicin, stronger effect = lower value.
[10] abbreviates: H69AR cells, compound alone cytotoxicity.

Chain of Receptor tyrosine-protein kinase erbB-2 (Homo sapiens) (P04626 whole entry, looked up): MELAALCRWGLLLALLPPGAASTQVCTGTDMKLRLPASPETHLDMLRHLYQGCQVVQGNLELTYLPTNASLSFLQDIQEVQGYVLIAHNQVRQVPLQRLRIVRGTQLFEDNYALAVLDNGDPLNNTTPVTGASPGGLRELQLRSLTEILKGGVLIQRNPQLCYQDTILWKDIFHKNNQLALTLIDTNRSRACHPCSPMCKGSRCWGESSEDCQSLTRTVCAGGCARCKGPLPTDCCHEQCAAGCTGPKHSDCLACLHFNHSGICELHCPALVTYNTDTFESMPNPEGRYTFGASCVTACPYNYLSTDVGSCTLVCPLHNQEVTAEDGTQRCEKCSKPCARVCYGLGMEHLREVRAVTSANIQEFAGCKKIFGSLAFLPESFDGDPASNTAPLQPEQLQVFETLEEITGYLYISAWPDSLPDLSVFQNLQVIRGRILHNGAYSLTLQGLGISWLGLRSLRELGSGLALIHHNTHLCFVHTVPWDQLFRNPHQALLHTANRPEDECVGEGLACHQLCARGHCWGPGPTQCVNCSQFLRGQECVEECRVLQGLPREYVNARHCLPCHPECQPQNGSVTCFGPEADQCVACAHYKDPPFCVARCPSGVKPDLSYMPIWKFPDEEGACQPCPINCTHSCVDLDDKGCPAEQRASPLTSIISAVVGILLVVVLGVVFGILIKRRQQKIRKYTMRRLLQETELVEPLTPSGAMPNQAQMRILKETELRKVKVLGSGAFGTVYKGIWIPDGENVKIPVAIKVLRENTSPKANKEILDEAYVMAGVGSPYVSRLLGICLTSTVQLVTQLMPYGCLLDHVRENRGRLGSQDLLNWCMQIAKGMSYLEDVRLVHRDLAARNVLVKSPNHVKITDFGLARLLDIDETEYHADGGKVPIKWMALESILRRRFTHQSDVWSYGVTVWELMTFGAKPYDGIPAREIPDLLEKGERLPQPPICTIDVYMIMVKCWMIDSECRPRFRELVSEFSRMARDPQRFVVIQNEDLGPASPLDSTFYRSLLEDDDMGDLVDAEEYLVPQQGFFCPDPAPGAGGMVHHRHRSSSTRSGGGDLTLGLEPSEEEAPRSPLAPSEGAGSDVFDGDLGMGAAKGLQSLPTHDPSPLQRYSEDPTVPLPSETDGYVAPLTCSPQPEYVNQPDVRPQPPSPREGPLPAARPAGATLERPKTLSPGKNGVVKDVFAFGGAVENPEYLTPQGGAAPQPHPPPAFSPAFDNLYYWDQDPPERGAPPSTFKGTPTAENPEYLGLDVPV

On to `COc1ccc(CCNC(=O)CSc2nnc(CNc3ccc(Cl)cc3)o2)cc1OC`, for which the viability in assay [1] is 112%; in assay [3] it was 112% (inactive); in assay [4], 60.5% (inactive); in assay [5] it was 84.3% (inactive); in assay [6] (setting [9]) it was 90.9%; in assay [6] (setting [10]), 84.3%. Besides, the Her2 level in assay [2] is 89% (inactive). Also, the differential viability (reversal) in assay [6] (H69AR cells + 2 uM doxorubicin) is -6.59% (inactive). The figures for the inhibition in assay [7] and in assay [8] were -0.65% (inactive) and -4.29% (inactive), respectively.

Regarding `O=C(CCNC(=O)Cn1ccc2ccccc2c1=O)NCCN1CCN(c2ccccc2F)CC1`, the viability in assay [1] was 96%; in assay [3], 96% (inactive); in assay [4] it was 99.2% (inactive); in assay [5], 88.1% (inactive); in assay [6] (setting [9]), 79%; in assay [6] (setting [10]), 88.1%. Also, the Her2 level in assay [2] was 92% (inactive). Further, in assay [6] (H69AR cells + 2 uM doxorubicin), the differential viability (reversal) was 9.11% (inactive). The inhibition in assay [7] was -4.87% (inactive); in assay [8] it was -1.45% (inactive).

For the compound `Nn1cc(-c2ccccc2)nc1SCC(=O)N1CCN(S(=O)(=O)c2ccccc2)CC1`, the viability was 77% in assay [1]; 77% (inactive) in assay [3]; 90.5% (inactive) in assay [4]; 101% (inactive) in assay [5]; 102% in assay [6] (setting [9]); 101% in assay [6] (setting [10]). For the same compound, the Her2 level in assay [2] was 96% (inactive). For the same compound, the differential viability (reversal) in assay [6] (H69AR cells + 2 uM doxorubicin) is -0.4% (inactive). Besides, the inhibition in assay [7] was 0.91% (inactive); in assay [8] it was -6.56% (inactive).

For the compound `CCCC(=O)Nc1ccc(NC(=O)c2ccccc2OC)cn1`, the viability was 94.5% in assay [1]; 94.5% (inactive) in assay [3]; 100% (inactive) in assay [4]; 92.9% (inactive) in assay [5]; 86.9% in assay [6] (setting [9]); 92.9% in assay [6] (setting [10]). In assay [2], the Her2 level is 101% (inactive). In addition, the differential viability (reversal) in assay [6] (H69AR cells + 2 uM doxorubicin) was 5.96% (inactive). Besides, the inhibition in assay [7] was -1.17% (inactive); in assay [8], -4.43% (inactive).

For the compound `Clc1ccc(OCCCn2cncn2)cc1Cl`, the viability in assay [1] is 104%; in assay [3], 104% (inactive); in assay [4], 92.5% (inactive); in assay [5] it was 80.2% (inactive); in assay [6] (setting [9]) it was 86.5%; in assay [6] (setting [10]) it was 80.2%. Further, the Her2 level in assay [2] is 99% (inactive). Also, the differential viability (reversal) in assay [6] (H69AR cells + 2 uM doxorubicin) was -6.33% (inactive). Also, the inhibition in assay [7] is 2.03% (inactive); in assay [8], 16.4% (inactive).

As for `CC(=O)Nc1ccc(NS(=O)(=O)c2ccc(Cl)c(C(=O)O)c2)cc1`, the viability was 106% in assay [1]; 106% (inactive) in assay [3]; 100% (inactive) in assay [4]; 103% (inactive) in assay [5]; 92.8% in assay [6] (setting [9]); 103% in assay [6] (setting [10]). Further, the Her2 level in assay [2] was 108% (inactive). Moreover, the differential viability (reversal) in assay [6] (H69AR cells + 2 uM doxorubicin) is 9.96% (inactive). The inhibition in assay [7] was -4.61% (inactive); in assay [8], -3.17% (inactive).

`CCOC(=O)C1CCN(C(=O)Nc2ccc3snnc3c2)CC1`: the viability in assay [1] is 96.5%; in assay [3], 96.5% (inactive); in assay [4], 92.2% (inactive); in assay [5], 94.9% (inactive); in assay [6] (setting [9]), 89%; in assay [6] (setting [10]), 94.9%. Also, the Her2 level in assay [2] was 88.5% (inactive). Also, the differential viability (reversal) in assay [6] (H69AR cells + 2 uM doxorubicin) is 5.87% (inactive). Further, the inhibition was -6.08% (inactive) in assay [7] and -0.67% (inactive) in assay [8].

As for `CC1=C(C(=O)NCc2ccccn2)C2(CCC(C)CC2)OC1=O` (stereo not given), the viability in assay [1] was 94.5%; in assay [3], 94.5% (inactive); in assay [4] it was 103% (inactive); in assay [5], 89.4% (inactive); in assay [6] (setting [9]), 89.7%; in assay [6] (setting [10]), 89.4%. For the same compound, the Her2 level in assay [2] is 99% (inactive). Besides, in assay [6] (H69AR cells + 2 uM doxorubicin), the differential viability (reversal) was -0.25% (inactive). Moreover, the figures for the inhibition in assay [7] and in assay [8] were -5.47% (inactive) and -1.97% (inactive), respectively.

As to `CC(C)CN(CC(C)C)C(=O)C12CCC(C)(C(=O)C1)C2(C)C` (stereo not given), the viability in assay [1] was 74%; in assay [3] it was 74% (inactive); in assay [4], 110% (inactive); in assay [5], 96.8% (inactive); in assay [6] (setting [9]) it was 84.4%; in assay [6] (setting [10]), 96.8%. Besides, the Her2 level in assay [2] was 103% (inactive). The differential viability (reversal) in assay [6] (H69AR cells + 2 uM doxorubicin) is 12.3% (inactive). For the same compound, the inhibition in assay [7] is 1.33% (inactive); in assay [8], -7.62% (inactive).

For `COc1ccc(N2CCN(CCNS(=O)(=O)c3cccc4nsnc34)CC2)cc1`, the viability in assay [1] is 98%; in assay [3], 98% (inactive); in assay [4] it was 102% (inactive); in assay [5], 91.1% (inactive); in assay [6] (setting [9]), 94.1%; in assay [6] (setting [10]), 91.1%. Also, in assay [2], the Her2 level is 91% (inactive). For the same compound, the differential viability (reversal) in assay [6] (H69AR cells + 2 uM doxorubicin) was -2.98% (inactive). In addition, the inhibition is -5.2% (inactive) in assay [7] and 1.11% (inactive) in assay [8].

Consider `CC(=O)NC1(C(F)(F)F)NC(=O)N(CC(C)C)C1=O` (stereo not given), for which the viability in assay [1] was 103%; in assay [3] it was 103% (inactive); in assay [4], 91.1% (inactive); in assay [5], 102% (inactive); in assay [6] (setting [9]) it was 83.6%; in assay [6] (setting [10]), 102%. The Her2 level in assay [2] is 109% (inactive). Besides, the differential viability (reversal) in assay [6] (H69AR cells + 2 uM doxorubicin) was 18.8% (inactive). For the same compound, the figures for the inhibition in assay [7] and in assay [8] were -2.3% (inactive) and -0.66% (inactive), respectively.

On to `CCC(C)OC(=O)c1[nH]c2c(c1C)C(=O)CC(c1ccc(N(C)C)cc1)C2` (stereo not given), for which the viability was 88.5% in assay [1]; 88.5% (inactive) in assay [3]; 57.9% (inactive) in assay [4]; 27.6% (active) in assay [5]; 75.3% in assay [6] (setting [9]); 27.6% in assay [6] (setting [10]). In addition, the Her2 level in assay [2] was 73% (inactive). In addition, the differential viability (reversal) in assay [6] (H69AR cells + 2 uM doxorubicin) is -47.7% (inactive). Also, the values for the inhibition in assay [7] and in assay [8] were -2.93% (inactive) and 24.8% (inactive), respectively.

For `COc1cccc(OCCSc2nnc3sc4ccccc4n23)c1`, the viability in assay [1] is 86%; in assay [3] it was 86% (inactive); in assay [4], 106% (inactive); in assay [5] it was 85.3% (inactive); in assay [6] (setting [9]) it was 91.8%; in assay [6] (setting [10]), 85.3%. Also, the Her2 level in assay [2] is 98% (inactive). Besides, in assay [6] (H69AR cells + 2 uM doxorubicin), the differential viability (reversal) is -6.48% (inactive). The results for the inhibition in assay [7] and in assay [8] were 2.73% (inactive) and 0.66% (inactive), respectively.

Turning to `COc1ccc(N2CCN(C(=O)CCNS(=O)(=O)c3ccc(Br)s3)CC2)cc1`, the viability in assay [1] was 64%; in assay [3], 64% (inactive); in assay [4], 80.1% (inactive); in assay [5], 88.7% (inactive); in assay [6] (setting [9]) it was 92.3%; in assay [6] (setting [10]), 88.7%. The Her2 level in assay [2] was 91.5% (inactive). Besides, in assay [6] (H69AR cells + 2 uM doxorubicin), the differential viability (reversal) is -3.66% (inactive). For the same compound, the figures for the inhibition in assay [7] and in assay [8] were -4.55% (inactive) and 6.72% (inactive), respectively.

On to `O=C(c1ncc[nH]1)c1ccccc1C(=O)N1CCOCC1`, for which the viability in assay [1] is 118%; in assay [3], 118% (inactive); in assay [4], 100% (inactive); in assay [5], 90.3% (inactive); in assay [6] (setting [9]), 87.3%; in assay [6] (setting [10]) it was 90.3%. In assay [2], the Her2 level was 112% (inactive). Further, the differential viability (reversal) in assay [6] (H69AR cells + 2 uM doxorubicin) is 3.04% (inactive). The inhibition in assay [7] is -5.21% (inactive); in assay [8], 1.75% (inactive).
